Results: ChEMBL document CHEMBL1671657, “MurF inhibitors with antibacterial activity: effect on muropeptide levels” (Antimicrob Agents Chemother, 2009)
≈ marks a conversion by molar mass, not a printed value. Calls of active or inactive are those of the source. The calls are words filed in the database; no cut-off is given here. Bridge positions count the residues as written; N and C are the ends. Square brackets hold non-standard residues; d marks the D form. Peptide text beside a SMILES is read from it. Dab = NCC[C@H](N)C(=O)O

Assays:
Escherichia coli [1] = experiment: Antimicrobial activity against LPS-deffective Escherichia coli OC2530 by broth microdilution method; assay type: functional
In short: (§1)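 MICs by CLSI broth microdilution. Where polymyxin B nonapeptide was included, it was present at 2 μg/ml alongside the test compound.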

Escherichia coli [2] = experiment: Antimicrobial activity against Escherichia coli OC2605 by broth microdilution method; assay type: functional
In short: (§2)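 CLSI broth microdilution MIC; strains from the sponsor's in-house collection.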

Escherichia coli [3] = experiment: Antimicrobial activity against Escherichia coli OC9040 by broth microdilution method; assay type: functional; in short: as §1
Escherichia coli [4] = experiment: Antimicrobial activity against Escherichia coli ATCC 25922 by broth microdilution method; assay type: functional; in short: as §1
Enterococcus faecalis = experiment: Antimicrobial activity against Enterococcus faecalis ATCC 29212 by broth microdilution method; assay type: functional; in short: as §1
Enterococcus faecium = experiment: Antimicrobial activity against Enterococcus faecium OC3312 by broth microdilution method; assay type: functional; in short: as §1
Staphylococcus aureus [5] = experiment: Antimicrobial activity against Staphylococcus aureus ATCC 29213 by broth microdilution method; assay type: functional; in short: as §1
Staphylococcus aureus [6] = experiment: Antimicrobial activity against methicillin-resistant Staphylococcus aureus OC3726 by broth microdilution method; assay type: functional; in short: as §2
Staphylococcus aureus [7] = experiment: Antimicrobial activity against methicillin-resistant Staphylococcus aureus OC2878 by broth microdilution method; assay type: functional; in short: as §2
Staphylococcus aureus [8] = experiment: Antimicrobial activity against Staphylococcus aureus OC4172 by broth microdilution method; assay type: functional; in short: as §1
Escherichia coli [9] = experiment: Antimicrobial activity against LPS-deffective Escherichia coli OC2530 assessed as cell aggregation at 0.5 times MIC by light microscopy relative to untreated control; assay type: functional, organism-based
In short: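 Cells were fixed on a glass slide under a coverslip and viewed by light microscopy at ×100/×1.25 oil immersion. Representative images were taken.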

Staphylococcus aureus [10] = experiment: Bacteriostatic activity against Staphylococcus aureus ATCC 29213 at 2 times MIC; assay type: functional, organism-based
Escherichia coli [11] = experiment: Antimicrobial activity against LPS-deffective Escherichia coli OC2530 harboring pMurF plasmid by broth microdilution method in presence of chloramphenicol; assay type: functional
In short: (§3)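 CLSI broth microdilution MIC for OC2530 carrying plasmid (empty pASK or pMurF). Medium contained chloramphenicol 3 μg/ml to keep the plasmid and AHT 100 ng/ml to induce MurF expression.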

Escherichia coli [12] = experiment: Antimicrobial activity against LPS-deffective Escherichia coli OC2530 harboring pASK plasmid by broth microdilution method in presence of chloramphenicol; assay type: functional; in short: as §3
Escherichia coli [13] = experiment: Inhibition of LPS-deficient Escherichia coli OC2530 MurF assessed as UDP-MurNAc-tripeptide substrate level at 2 times MIC by HPLC (reference value: 1 mAU)
Staphylococcus aureus [14] = experiment: Inhibition of Staphylococcus aureus ATCC 29213 MurF assessed as UDP-MurNAc-tripeptide substrate level at 2 times MIC by HPLC (reference value: 1 mAU)
In short: (§4)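 After 30 min, muropeptides were extracted and quantified by HPLC peak area, normalized to the control. The HPLC detection limit was 12 mAU. Results are representative of two independent experiments.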

Escherichia coli [15] = experiment: Inhibition of LPS-deficient Escherichia coli OC2530 MurF assessed as UDP-MurNAc-pentapeptide product level at 2 times MIC by HPLC (reference value: 1 mAU)
Staphylococcus aureus [16] = experiment: Inhibition of Staphylococcus aureus ATCC 29213 MurF assessed as UDP-MurNAc-pentapeptide product level at 2 times MIC by HPLC (reference value: 1 mAU); in short: as §4
Escherichia coli [17] = experiment: Inhibition of LPS-deficient Escherichia coli OC2530 MurF harboring pASK plasmid assessed as UDP-MurNAc-tripeptide substrate level at 2 times MIC by HPLC (reference value: 63 +/- 4 mAU)
In short: (§5)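 Compound added at 2× MIC from 500× stock (DMSO control). After 30 min, muropeptides extracted and quantified by HPLC peak area (mAU); representative of two independent experiments.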

Escherichia coli [18] = experiment: Inhibition of LPS-deficient Escherichia coli OC2530 MurF harboring pMurF plasmid assessed as UDP-MurNAc-tripeptide substrate level at 2 times MIC by HPLC (reference value: 220 +/- 65 mAU); in short: as §5
Escherichia coli [19] = experiment: Inhibition of LPS-deficient Escherichia coli OC2530 MurF harboring pASK plasmid assessed as UDP-MurNAc-pentapeptide product level at 2 times MIC by HPLC (Rvb =880 +/- 17 mAU); in short: as §5
Escherichia coli [20] = experiment: Inhibition of LPS-deficient Escherichia coli OC2530 MurF harboring pMurF plasmid assessed as UDP-MurNAc-pentapeptide product level at 2 times MIC by HPLC (reference value: 2674 +/- 696 mAU); in short: as §5
Escherichia coli [21] = experiment: Bactericidal activity against LPS-deffective Escherichia coli OC2530 at 2 times MIC by CFU quantitation

Row | SMILES | MIC (Escherichia coli [1]) | MIC (Escherichia coli [2]) | MIC (Escherichia coli [3]) | MIC (Escherichia coli [4]) | MIC (Enterococcus faecalis) | MIC (Enterococcus faecium) | MIC (Staphylococcus aureus [5]) | MIC (Staphylococcus aureus [6]) | MIC (Staphylococcus aureus [7]) | MIC (Staphylococcus aureus [8]) | further results
1 | CC(C)C[C@@H]1NC(=O)[C@@H](Cc2ccccc2)NC(=O)[C@H](CCN)NC(=O)[C@@H](NC(=O)[C@H](CCN)NC(=O)[C@@H](N)[C@@H](C)O)CCNC(=O)[C@H]([C@@H](C)O)NC(=O)[C@H](CCN)NC(=O)[C@H](CCN)NC1=O [POLYMYXIN B NONAPEPTIDE] (H-T[Dab][Dab][Dab][dF]L[Dab][Dab]T; lactam 3-C) | 16 µg/mL (≈ 16.6 µM) | 32 µg/mL (≈ 33.2 µM) | 64 µg/mL (≈ 66.4 µM) | 64 µg/mL (≈ 66.4 µM) | > 64 µg/mL | > 64 µg/mL | > 64 µg/mL | > 64 µg/mL | > 64 µg/mL | > 64 µg/mL | –
2 | N[C@@H]1CONC1=O [CYCLOSERINE] | 64 µg/mL (≈ 627 µM) | 16 µg/mL (≈ 157 µM) | 32 µg/mL (≈ 313 µM) | 32 µg/mL (≈ 313 µM) | 128 µg/mL (≈ 1250 µM) | 64 µg/mL (≈ 627 µM) | 32 µg/mL (≈ 313 µM) | 32 µg/mL (≈ 313 µM) | 64 µg/mL (≈ 627 µM) | 32 µg/mL (≈ 313 µM) | Activity (Escherichia coli [9]): Active; Activity (Staphylococcus aureus [10]): Active; MIC (Escherichia coli [11]): 64 µg/mL; MIC (Escherichia coli [12]): 64 µg/mL; Activity (fold of control) (Escherichia coli [13]): 30; Activity (fold of control) (Staphylococcus aureus [14]): > 100; Activity (fold of control) (Escherichia coli [15]): 0.12; Activity (fold of control) (Staphylococcus aureus [16]): 0.33; Activity (Escherichia coli [17]): 2260 mAU; Activity (Escherichia coli [18]): 5090 mAU; Activity (Escherichia coli [19]): 146 mAU; Activity (Escherichia coli [20]): 181 mAU; Activity (Escherichia coli [21]): Active
